Activity calls are given as the source filed them. The calls are words filed in the database; no cut-off is given here.
Tests used:
K562 [1] = assay: Induction of apoptosis in human K562 cells assessed as increase in PARP1 cleavage after 24 hrs by Immunoblotting; assay type: functional, cell-based
Summary of the method: (§1)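 Cells treated 24 h with a range of doses, with 1 μM doxorubicin as control. Cells were harvested into Laemmli buffer, run on SDS-PAGE and blotted to nitrocellulose. Membranes were probed overnight with primary antibodies (PARP, Ser139-phospho-H2AX, Bcl-2, β-actin loading control), then peroxidase secondaries, with ECL detection on a CCD imager.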

[2] = target: Serine/threonine-protein kinase PLK3 (Homo sapiens) (UniProt Q9H4B4); assay: Inhibition of PLK3 (unknown origin)
Sequence of Serine/threonine-protein kinase PLK3 (Homo sapiens) (Q9H4B4 whole entry, looked up): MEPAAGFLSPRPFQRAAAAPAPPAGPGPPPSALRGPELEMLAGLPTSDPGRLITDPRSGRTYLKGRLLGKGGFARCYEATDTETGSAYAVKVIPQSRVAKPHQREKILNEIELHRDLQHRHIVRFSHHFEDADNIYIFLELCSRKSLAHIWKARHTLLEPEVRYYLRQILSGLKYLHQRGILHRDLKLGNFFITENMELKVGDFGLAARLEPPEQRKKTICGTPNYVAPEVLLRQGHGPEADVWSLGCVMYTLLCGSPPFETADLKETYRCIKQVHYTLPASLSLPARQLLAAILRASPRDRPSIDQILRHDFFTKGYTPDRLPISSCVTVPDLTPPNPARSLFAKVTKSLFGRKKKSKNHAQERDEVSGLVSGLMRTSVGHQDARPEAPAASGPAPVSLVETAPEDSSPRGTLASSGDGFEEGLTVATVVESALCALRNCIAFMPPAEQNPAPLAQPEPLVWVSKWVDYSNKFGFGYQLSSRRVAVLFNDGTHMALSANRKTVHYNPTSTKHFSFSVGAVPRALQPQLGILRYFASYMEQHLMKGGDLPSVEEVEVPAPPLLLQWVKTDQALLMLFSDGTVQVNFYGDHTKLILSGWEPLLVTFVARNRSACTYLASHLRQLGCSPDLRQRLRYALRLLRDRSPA

MCF7 [3] = assay: Cell cycle arrest in human MCF7 cells assessed as accumulation at S phase at 10 uM after 24 hrs by propidium iodide staining-based flow cytometric analysis (reference value: 34.1%); assay type: functional
Summary of the method: (§2)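 MCF-7 cells in DMEM with 10% FBS and penicillin/streptomycin at 37 °C, 5% CO2. Asynchronous cells were treated 24 h, PBS-washed, trypsinized and quenched with 0.1% trypsin inhibitor. Staining used 5× citrate/IGEPAL/spermine/Tris buffer (pH 7.6) with 50 μg/mL propidium iodide. DNA content was read by 488 nm flow cytometry and cell-cycle phases modelled.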

[4] = target: T1, Serine/threonine-protein kinase Nek2 (Homo sapiens) (UniProt P51955); assay: Inhibition of NEK2 (unknown origin)
T1 sequence (whole entry): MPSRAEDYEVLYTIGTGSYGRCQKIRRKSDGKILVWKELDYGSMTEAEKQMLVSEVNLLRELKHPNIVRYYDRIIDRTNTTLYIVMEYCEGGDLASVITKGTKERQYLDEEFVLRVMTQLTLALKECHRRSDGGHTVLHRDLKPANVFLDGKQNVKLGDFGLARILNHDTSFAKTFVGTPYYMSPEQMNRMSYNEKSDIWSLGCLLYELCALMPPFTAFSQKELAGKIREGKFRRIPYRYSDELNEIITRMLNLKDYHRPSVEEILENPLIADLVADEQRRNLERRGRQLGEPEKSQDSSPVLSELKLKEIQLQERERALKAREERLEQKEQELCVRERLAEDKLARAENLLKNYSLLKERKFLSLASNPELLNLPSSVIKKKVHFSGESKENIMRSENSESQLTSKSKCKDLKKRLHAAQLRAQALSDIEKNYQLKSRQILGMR

[5] = target: Death-associated protein kinase 3 (Homo sapiens) (UniProt O43293); assay: Inhibition of DAPK3 (unknown origin)
Sequence of Death-associated protein kinase 3 (Homo sapiens) (O43293 whole entry, looked up): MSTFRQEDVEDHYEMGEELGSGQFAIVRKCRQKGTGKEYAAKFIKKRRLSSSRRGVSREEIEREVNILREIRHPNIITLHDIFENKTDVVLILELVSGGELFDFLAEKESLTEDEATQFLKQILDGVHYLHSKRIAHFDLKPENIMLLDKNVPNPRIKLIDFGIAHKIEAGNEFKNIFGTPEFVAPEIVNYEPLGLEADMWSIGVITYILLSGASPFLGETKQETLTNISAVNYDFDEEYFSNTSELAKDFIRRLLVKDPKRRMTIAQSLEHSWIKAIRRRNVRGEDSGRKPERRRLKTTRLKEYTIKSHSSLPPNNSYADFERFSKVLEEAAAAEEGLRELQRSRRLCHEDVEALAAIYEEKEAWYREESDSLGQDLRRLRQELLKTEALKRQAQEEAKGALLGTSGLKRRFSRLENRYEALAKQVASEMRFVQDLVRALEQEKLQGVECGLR

[6] = target: Serine/threonine-protein kinase NIM1 (Homo sapiens) (UniProt Q8IY84); assay: Inhibition of NIM1 (unknown origin)
Sequence of Serine/threonine-protein kinase NIM1 (Homo sapiens) (Q8IY84 whole entry): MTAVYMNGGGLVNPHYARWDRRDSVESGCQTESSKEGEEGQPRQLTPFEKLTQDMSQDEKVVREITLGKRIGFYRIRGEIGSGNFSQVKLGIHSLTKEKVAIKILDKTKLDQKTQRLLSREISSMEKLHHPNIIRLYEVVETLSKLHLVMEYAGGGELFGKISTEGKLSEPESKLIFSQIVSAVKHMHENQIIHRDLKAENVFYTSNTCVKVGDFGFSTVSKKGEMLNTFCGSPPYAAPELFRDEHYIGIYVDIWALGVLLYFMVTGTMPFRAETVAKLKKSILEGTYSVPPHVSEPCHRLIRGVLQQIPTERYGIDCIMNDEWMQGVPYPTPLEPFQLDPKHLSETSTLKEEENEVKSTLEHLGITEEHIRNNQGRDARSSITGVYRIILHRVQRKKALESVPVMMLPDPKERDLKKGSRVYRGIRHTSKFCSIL

MCF7 [7] = assay: Induction of apoptosis in human MCF7 cells assessed as increase in phosphorylated Bcl2 level at 1.25 to 20 uM after 24 hrs by immunoblotting; assay type: functional, cell-based; summary of the method: as §1
[8] = target: Serine/threonine-protein kinase pim-2 (Homo sapiens) (UniProt Q9P1W9); assay: Inhibition of PIM2 (unknown origin)
Sequence of Serine/threonine-protein kinase pim-2 (Homo sapiens) (Q9P1W9 whole entry, looked up): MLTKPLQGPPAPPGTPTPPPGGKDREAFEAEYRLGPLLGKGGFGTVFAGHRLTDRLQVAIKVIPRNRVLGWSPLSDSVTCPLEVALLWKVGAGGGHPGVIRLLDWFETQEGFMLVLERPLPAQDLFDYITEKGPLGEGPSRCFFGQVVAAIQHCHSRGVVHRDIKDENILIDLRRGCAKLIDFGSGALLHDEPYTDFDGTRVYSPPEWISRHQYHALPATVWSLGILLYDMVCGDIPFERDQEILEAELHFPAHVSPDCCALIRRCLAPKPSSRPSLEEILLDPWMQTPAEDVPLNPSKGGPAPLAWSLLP

MCF7 [9] = assay: Cell cycle arrest in human MCF7 cells assessed as accumulation at G2/M phase at 10 uM after 24 hrs by propidium iodide staining-based flow cytometric analysis (reference value: 5.3%); assay type: functional; summary of the method: as §2
MCF7 [10] = assay: Cell cycle arrest in human MCF7 cells assessed as accumulation at G1 phase at 10 uM after 24 hrs by propidium iodide staining-based flow cytometric analysis (reference value: 60.7%); assay type: functional; summary of the method: as §2
K562 [11] = assay: Induction of apoptosis in human K562 cells assessed as increase in gammaH2AX level at 1.25 to 20 uM after 24 hrs by immunoblotting; assay type: functional, cell-based; summary of the method: as §1
[12] = target: Serine/threonine-protein kinase Nek6 (Homo sapiens) (UniProt Q9HC98); assay: Inhibition of NEK6 (unknown origin)
Sequence of Serine/threonine-protein kinase Nek6 (Homo sapiens) (Q9HC98 whole entry): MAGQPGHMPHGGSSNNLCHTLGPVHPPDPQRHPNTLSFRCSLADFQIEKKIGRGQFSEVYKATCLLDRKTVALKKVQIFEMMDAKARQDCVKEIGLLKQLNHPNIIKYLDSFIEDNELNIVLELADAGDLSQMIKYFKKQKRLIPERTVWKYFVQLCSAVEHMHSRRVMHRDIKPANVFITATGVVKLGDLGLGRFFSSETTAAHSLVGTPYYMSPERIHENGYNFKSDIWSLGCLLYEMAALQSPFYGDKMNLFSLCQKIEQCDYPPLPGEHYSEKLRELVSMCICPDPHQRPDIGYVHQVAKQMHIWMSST

K562 [13] = assay: Cell cycle arrest in human K562 cells assessed as accumulation at sub G1 phase at 10 uM after 24 hrs by propidium iodide staining-based flow cytometric analysis (reference value: 15%); assay type: functional
K562 [14] = assay: Growth inhibition of human K562 cells after 72 hrs by Calcein AM dye based fluorescence assay; assay type: functional; settings: K562, 72 h
Summary of the method: (§3)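 Cells in DMEM with 10% FBS at 37 °C, 5% CO2, treated in triplicate with six doses for 72 h. Calcein AM was added for 1 h and live-cell fluorescence read at 485/538 nm. GI50 was taken from dose-response curves.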

MCF7 [15] = assay: Growth inhibition of human MCF7 cells after 72 hrs by Calcein AM dye based fluorescence assay; assay type: functional; settings: MCF7, 72 h; summary of the method: as §3
[16] = target: Serine/threonine-protein kinase PLK2 (Homo sapiens) (UniProt Q9NYY3); assay: Inhibition of PLK2 (unknown origin)
Sequence of Serine/threonine-protein kinase PLK2 (Homo sapiens) (Q9NYY3 whole entry, looked up): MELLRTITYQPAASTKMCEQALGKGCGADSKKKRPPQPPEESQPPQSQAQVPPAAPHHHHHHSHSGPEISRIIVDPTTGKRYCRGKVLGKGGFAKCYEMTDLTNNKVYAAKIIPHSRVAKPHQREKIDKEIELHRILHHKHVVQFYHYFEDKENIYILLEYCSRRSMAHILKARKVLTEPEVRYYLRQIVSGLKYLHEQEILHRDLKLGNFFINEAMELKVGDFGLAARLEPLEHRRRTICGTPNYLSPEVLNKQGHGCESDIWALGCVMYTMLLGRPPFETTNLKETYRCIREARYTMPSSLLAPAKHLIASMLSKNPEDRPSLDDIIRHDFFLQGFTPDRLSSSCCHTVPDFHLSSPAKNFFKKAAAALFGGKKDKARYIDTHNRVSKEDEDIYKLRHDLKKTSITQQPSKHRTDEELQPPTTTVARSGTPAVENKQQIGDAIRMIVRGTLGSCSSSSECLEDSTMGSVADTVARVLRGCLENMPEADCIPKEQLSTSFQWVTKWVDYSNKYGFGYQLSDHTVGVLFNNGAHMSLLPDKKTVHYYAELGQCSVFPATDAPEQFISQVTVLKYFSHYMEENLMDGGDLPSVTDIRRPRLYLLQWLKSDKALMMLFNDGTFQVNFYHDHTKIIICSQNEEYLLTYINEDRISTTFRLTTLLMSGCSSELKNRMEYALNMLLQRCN

MCF7 [17] = assay: Induction of apoptosis in human MCF7 cells assessed as increase in gammaH2AX level at 1.25 to 20 uM after 24 hrs by immunoblotting; assay type: functional, cell-based; summary of the method: as §1
MCF7 [18] = assay: Cell cycle arrest in human MCF7 cells assessed as accumulation at sub G1 phase at 10 uM after 24 hrs by propidium iodide staining-based flow cytometric analysis (reference value: 7.1%); assay type: functional; summary of the method: as §2
[19] = target: Serine/threonine-protein kinase Nek4 (Homo sapiens) (UniProt P51957); assay: Inhibition of NEK4 (unknown origin)
Sequence of Serine/threonine-protein kinase Nek4 (Homo sapiens) (P51957 whole entry, looked up): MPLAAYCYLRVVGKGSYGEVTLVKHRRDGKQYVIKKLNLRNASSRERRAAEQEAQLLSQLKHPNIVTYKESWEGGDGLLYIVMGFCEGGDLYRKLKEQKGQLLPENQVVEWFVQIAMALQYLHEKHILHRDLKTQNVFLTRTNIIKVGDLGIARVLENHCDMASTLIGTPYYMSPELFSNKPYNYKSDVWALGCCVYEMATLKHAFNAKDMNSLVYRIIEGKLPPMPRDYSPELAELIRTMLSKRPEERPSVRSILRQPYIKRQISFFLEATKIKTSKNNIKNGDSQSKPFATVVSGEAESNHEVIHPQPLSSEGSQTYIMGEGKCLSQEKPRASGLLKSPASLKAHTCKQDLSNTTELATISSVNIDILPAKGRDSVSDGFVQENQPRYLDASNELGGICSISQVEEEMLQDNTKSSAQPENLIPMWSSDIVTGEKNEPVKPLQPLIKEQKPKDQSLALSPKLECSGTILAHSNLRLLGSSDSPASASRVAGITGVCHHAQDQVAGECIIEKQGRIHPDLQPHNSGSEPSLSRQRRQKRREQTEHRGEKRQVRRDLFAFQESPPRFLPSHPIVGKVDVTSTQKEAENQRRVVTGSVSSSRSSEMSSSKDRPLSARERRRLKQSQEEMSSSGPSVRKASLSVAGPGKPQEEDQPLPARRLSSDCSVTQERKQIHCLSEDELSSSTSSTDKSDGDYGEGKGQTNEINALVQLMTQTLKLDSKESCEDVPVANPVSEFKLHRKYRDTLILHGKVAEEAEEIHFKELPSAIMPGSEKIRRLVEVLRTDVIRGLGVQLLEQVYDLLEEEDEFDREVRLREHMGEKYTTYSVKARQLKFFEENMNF

[20] = target: Wee1-like protein kinase (Homo sapiens) (UniProt P30291); assay: Inhibition of WEE1 (unknown origin)
Sequence of Wee1-like protein kinase (Homo sapiens) (P30291 whole entry, looked up): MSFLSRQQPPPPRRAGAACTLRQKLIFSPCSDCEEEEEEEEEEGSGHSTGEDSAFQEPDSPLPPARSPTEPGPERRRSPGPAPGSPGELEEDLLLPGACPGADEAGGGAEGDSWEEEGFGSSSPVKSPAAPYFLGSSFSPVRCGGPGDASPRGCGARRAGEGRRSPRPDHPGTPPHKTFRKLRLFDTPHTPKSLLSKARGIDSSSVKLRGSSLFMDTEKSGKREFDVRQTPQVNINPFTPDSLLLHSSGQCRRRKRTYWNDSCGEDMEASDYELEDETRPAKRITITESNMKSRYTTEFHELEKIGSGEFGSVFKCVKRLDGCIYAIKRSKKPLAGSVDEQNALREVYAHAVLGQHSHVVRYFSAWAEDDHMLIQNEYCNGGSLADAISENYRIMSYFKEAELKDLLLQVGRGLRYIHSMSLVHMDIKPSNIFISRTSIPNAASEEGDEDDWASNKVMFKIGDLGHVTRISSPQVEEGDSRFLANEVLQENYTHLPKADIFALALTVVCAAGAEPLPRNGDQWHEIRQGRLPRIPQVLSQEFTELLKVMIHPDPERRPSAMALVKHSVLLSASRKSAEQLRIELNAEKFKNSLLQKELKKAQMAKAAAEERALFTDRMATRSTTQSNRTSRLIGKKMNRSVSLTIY

MCF7 [21] = assay: Induction of apoptosis in human MCF7 cells assessed as increase in PARP1 cleavage after 24 hrs by Immunoblotting; assay type: functional, cell-based; summary of the method: as §1
[22] = target: T2, Aurora kinase A (Homo sapiens) (UniProt O14965); assay: Inhibition of Aurora A (unknown origin)
T2 sequence (whole entry): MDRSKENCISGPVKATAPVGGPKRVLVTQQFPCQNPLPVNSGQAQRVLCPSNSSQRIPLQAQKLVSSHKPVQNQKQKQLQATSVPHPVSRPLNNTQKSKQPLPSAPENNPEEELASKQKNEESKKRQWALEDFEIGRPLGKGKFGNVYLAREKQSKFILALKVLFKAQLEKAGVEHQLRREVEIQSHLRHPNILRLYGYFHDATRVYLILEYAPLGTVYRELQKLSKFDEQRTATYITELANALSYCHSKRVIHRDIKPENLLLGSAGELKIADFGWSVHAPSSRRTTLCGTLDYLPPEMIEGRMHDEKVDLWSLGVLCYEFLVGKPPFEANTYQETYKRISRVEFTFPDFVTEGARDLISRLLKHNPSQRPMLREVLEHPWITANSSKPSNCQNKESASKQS

K562 [23] = assay: Cell cycle arrest in human K562 cells assessed as accumulation at S phase at 10 uM after 24 hrs by propidium iodide staining-based flow cytometric analysis (reference value: 50.3%); assay type: functional
K562 [24] = assay: Cell cycle arrest in human K562 cells assessed as accumulation at G1 phase at 10 uM after 24 hrs by propidium iodide staining-based flow cytometric analysis (reference value: 34.6%); assay type: functional

Structure (SMILES): CCCCCc1cc2nn(-c3ccccc3)cc2cn1
- Activity (K562 [1]): Dose-dependent effect
- inhibition [2]: inactive
- Activity (MCF7 [3]): 26.3%
- inhibition [4]: inactive
- inhibition [5]: inactive
- inhibition [6]: inactive
- Activity (MCF7 [7]): Active
- inhibition [8]: inactive
- Activity (MCF7 [9]): 55.6%
- Activity (MCF7 [10]): 18.1%
- Activity (K562 [11]): Active
- inhibition [12]: inactive
- Activity (K562 [13]): 35.4%
- GI50 (K562 [14]): 2.1 µM
- GI50 (MCF7 [15]): 11.8 µM
- inhibition [16]: inactive
- Activity (MCF7 [17]): Active
- Activity (MCF7 [18]): 50.3%
- inhibition [19]: inactive
- inhibition [20]: inactive
- Activity (MCF7 [21]): Dose-dependent effect
- inhibition [22]: inactive
- Activity (K562 [23]): 3.3%
- Activity (K562 [24]): 14.8%
